Source: PubChem
This is a sample that favours compounds with a hit; in the whole collection about 3.5% have one here.
RGS4 inh = RGS4 inhibitors, primary screen, cell-based, HEK293 M3R inducible RGS4, calcium flux; Regulator of G-protein signaling 4 (Homo sapiens), P49798; Fluo-4 calcium flux; active compounds read high; triggered by carbachol at its EC20; B-score at 10 µM; 310,000 compounds, 0.45% hits;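 active means B-score, a plate-corrected calcium signal, over three deviations above library mean, with baseline fluorescence within five deviations of library mean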;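 further: RGS4 expression induced by doxycycline in cells with stable M3 receptor; B-score is computed from the integrated fluorescence ratio over baseline after carbachol; higher B-score means a larger calcium signal and so more RGS4 inhibition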
Target sequence (P49798 whole entry, looked up): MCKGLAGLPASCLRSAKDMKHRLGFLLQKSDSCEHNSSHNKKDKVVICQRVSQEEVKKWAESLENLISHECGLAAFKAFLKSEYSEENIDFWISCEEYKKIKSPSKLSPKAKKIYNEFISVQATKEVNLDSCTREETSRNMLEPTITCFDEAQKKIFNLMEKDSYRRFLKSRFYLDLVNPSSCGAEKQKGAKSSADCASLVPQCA
MrgX1 allo act = positive allosteric modulators of MrgX1, primary screen, HEK293 cells, Fluo-4 calcium flux; Mas-related G-protein coupled receptor member X1 (Homo sapiens), Q96LB2; FDSS; active compounds read high; B-score at 10 µM; 310,000 compounds, 0.63% hits; AID 588675, 2011;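 active means plate-corrected calcium response at least 3 library SD above typical, normal starting fluorescence, not activating the receptor alone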;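 further: compound read alongside a low EC10 to EC30 dose of BAM8-22 agonist; peak minus trough fluorescence over baseline measured at the second addition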
Target sequence (Q96LB2 whole entry, looked up): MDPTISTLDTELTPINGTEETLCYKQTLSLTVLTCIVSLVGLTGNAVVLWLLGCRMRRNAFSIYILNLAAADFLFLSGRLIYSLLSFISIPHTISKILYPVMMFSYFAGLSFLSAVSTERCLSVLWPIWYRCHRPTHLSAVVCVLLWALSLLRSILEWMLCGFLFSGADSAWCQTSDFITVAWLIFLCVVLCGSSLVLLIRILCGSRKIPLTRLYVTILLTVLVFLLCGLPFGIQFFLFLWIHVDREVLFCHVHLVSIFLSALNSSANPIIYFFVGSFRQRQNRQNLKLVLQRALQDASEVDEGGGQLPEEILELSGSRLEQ
MrgX1 ag = agonists of human MrgX1 receptor, primary screen, HEK293 cells, Fluo-4 calcium flux | 310,000 compounds, 0.44% hits | B-score at 10 µM | AID 588627, 2011 | Mas-related G-protein coupled receptor member X1 (Homo sapiens), Q96LB2 | Fluo-4 calcium fluorescence, agonist mode; active compounds read high;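 active means calcium response B-score plate-corrected fluorescence ratio at least 3 library SD, with starting fluorescence B-score inside 5 SD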
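Material: MrgX1-expressing HEK293 cells; input: 15,000 cells per well; doses: test compound given as first of three sequential additions; schedule: overnight plating before 1 h dye loading; technique: Fluo-4 NW calcium-flux fluorescence, kinetic read; evaluation: baseline-normalised fluorescence change ratio, B-scored; control set: plate-wise positive and negative controls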
MrgX1 antag = antagonists of human MrgX1 receptor, primary screen, HEK293 cells, Fluo-4 calcium flux. BAM8-22 antagonism; active compounds read low. Mas-related G-protein coupled receptor member X1 (Homo sapiens), Q96LB2. B-score at 10 µM. 310,000 compounds, 1.3% hits. AID 588676, 2011;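 active means calcium-response B-score plate-corrected more than 3 library SD below zero, starting fluorescence within 5 deviations, no agonist response on first addition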;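 further: peak minus trough fluorescence over baseline after final BAM8-22 challenge near maximal dose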
RGS4 act = RGS4 potentiators or activators, primary screen, cell-based, HEK293 M3R inducible RGS4, calcium flux; carbachol calcium flux Fluo4; active compounds read low; B-score at 10 µM; 310,000 compounds, 0.92% hits; AID 463111, 2010;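 active means B-score of the integrated calcium signal more than 4 SD below the library mean, with starting fluorescence not abnormally high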;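 further: negative B-score means reduced calcium response which marks RGS4 activation or potentiation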
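Detection: kinetic calcium fluorescence imaging with Fluo4-AM dye, 2 µM / Material: HEK293 cells with stable M3R and inducible RGS4 / Schedule: recording 10 s baseline at 1 Hz, 100 s post-agonist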
MrgX1 antag conf = MrgX1 receptor antagonists, duplicate retest, confirmation, HEK293 cells, Fluo-4 calcium flux | shares compounds with MrgX1 antag | BAM8-22 calcium flux; active compounds read low | remaining BAM8-22 calcium response % of control (active compounds read low), % at 10 µM | 2,300 compounds, 19% hits | AID 602420, 2012;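 active means remaining agonist calcium response no higher than 100% minus 3 SD of agonist-only control wells, with starting fluorescence near control levels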;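 further: agonist BAM8-22 given at a near maximal EC90 to ECmax level; peak minus minimum fluorescence divided by baseline after agonist addition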
HEK293 Ca flux = nonspecific calcium signal in parental HEK293, confirmation, counter-screen for MrgX1 antagonist project, parental HEK293 cells, Fluo-4 calcium flux; shares compounds with MrgX1 antag; 4,000 compounds, 2% hits; fluorescence ratio F(max-min)/F0 at 10 µM; Fluo-4 calcium fluorescence, FDSS; AID 624111, 2012;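 active means duplicate-averaged calcium fluorescence ratio at least three times the standard deviation of buffer wells, a nonspecific response in parental cells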
HEK293 Ca counter = calcium response in parental HEK293 cells, primary screen, counter-screen for MrgX1 allosteric activator project, cell-based, Fluo-4 calcium flux, duplicate; shares compounds with MrgX1 antag; Fluo-4 fluorescence ratio; active compounds read high; fluorescence ratio F(max-min)/F0 at 10 µM; 4,000 compounds, 0.4% hits; AID 624114, 2012;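 active means calcium fluorescence ratio, averaged over duplicates, at least 3 SD of the buffer-well ratio, meaning a nonspecific response in receptor-free cells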;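 further: untransfected parental HEK293 lacking MrgX1 used as counterscreen for MrgX1 allosteric activators; fluorescence change taken during the second addition on a kinetic imager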
HEK293 Ca cntr2 = calcium response in parental HEK293 cells, primary screen, counter-screen for MrgX1 agonist project, cell-based, Fluo-4 calcium flux, duplicate, agonist mode; shares compounds with MrgX1 antag; Fluo-4 calcium fluorescence (FDSS); active compounds read high; fluorescence ratio F(max-min)/F0 at 10 µM; 4,000 compounds, 8.7% hits;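 active means calcium fluorescence ratio at least three times the spread of buffer wells, meaning a non-specific response in parental cells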
Numbers without * were called inactive; i = inactive; nt = no result given.

SMILES	RGS4 inh	MrgX1 allo act	MrgX1 ag	MrgX1 antag	RGS4 act	MrgX1 antag conf	HEK293 Ca flux	HEK293 Ca counter	HEK293 Ca cntr2
CN(C(=O)COC(=O)c1cccnc1Nc1cccc(C(F)(F)F)c1)C1CCS(=O)(=O)C1 (stereo not drawn)	i	i	i	-5.7*	i	i	i	i	i
Fc1cccc(-c2cc3nc4c(c(N5CCOCC5)n3n2)CCCC4)c1	i	i	i	i	i	nt	nt	nt	nt
Cc1ccc(N2CCC(N3CCN(C)C(CCO)C3)CC2)cc1 (stereo not drawn)	i	i	i	-5*	i	i	i	i	i
CCOc1cc(/C=N/NC(=O)c2ccncc2)ccc1OC(=O)c1ccco1	i	i	i	i	i	nt	nt	nt	nt
O=C(O)c1cccc(S(=O)(=O)N(Cc2ccccc2)c2ccc(Cl)cc2)c1	i	i	i	i	i	nt	nt	nt	nt
CC1(C)Cc2c(C#N)c(N3CCOCC3)nc(-c3ccccc3)c2CO1	i	i	i	i	i	nt	nt	nt	nt
COc1ccc(OC)c(NC(=O)C2CCN(C(=O)C3CC(=O)N(c4ccc(C)cc4)C3)CC2)c1 (stereo not drawn)	i	i	i	i	i	nt	nt	nt	nt
CC(=O)N1CCc2c(sc(NC(=O)Cc3ccc(C)cc3C)c2C#N)C1	i	i	i	i	i	nt	nt	nt	nt
C=CCn1c(-c2cccc([N+](=O)[O-])c2)n[nH]c1=S	i	i	i	i	i	nt	nt	nt	nt
O=C(c1ccccc1-c1ccccc1)N1CCCC1	i	i	i	i	i	nt	nt	nt	nt
Cc1ccc2nsnc2c1S(=O)(=O)N1CCN(Cc2ccc3c(c2)OCO3)CC1	i	i	i	-7.5*	i	i	i	i	i
CCn1cnc2c([N+](=O)[O-])c(NS(=O)(=O)c3ccc(C)cc3)ccc21	i	i	i	i	i	nt	nt	nt	nt
O=C(Cc1c(O)c2ccccc2[nH]c1=O)NC1CCCCCCC1	i	i	i	-8.4*	i	i	i	i	i
Cc1ccc(Nc2c(-c3ccc(C)o3)nc3ncccn23)cc1	i	i	i	i	i	nt	nt	nt	nt
CC(C)Oc1ccc(C(=O)NCc2ccco2)cc1	i	i	i	-5.9*	i	i	i	i	i
COc1ccc(CCC(=O)NCC(=O)OCc2ccccc2)cc1	i	i	i	i	i	nt	nt	nt	nt
Cc1sc2nc(SCC(=O)N3CCCCC3)[nH]c(=O)c2c1C	i	i	i	-7.3*	i	i	i	i	i
COc1ccc(-c2nc(CS(=O)(=O)CC(=O)NCc3ccc(F)cc3)c(C)o2)cc1	i	i	i	i	i	nt	nt	nt	nt
COc1ccc(CCN2CC(C(=O)N3CCSCC3)CCC2=O)cc1 (stereo not drawn)	i	i	i	i	i	nt	nt	nt	nt
C=CCOc1c(Br)cc(CNn2nnnc2N)cc1OCC	i	i	i	-4.8*	i	i	i	i	i
COc1ccc(-c2nn(-c3ccccc3)cc2/C=N/N2C(=O)CSC2=S)cc1	i	i	i	i	i	nt	nt	nt	nt
Cc1[nH]c2ccccc2c1C(=O)CN1CCC(C(N)=O)(N2CCCCC2)CC1	i	i	i	-5.8*	i	i	i	i	i
O=C(O)C1=C(C(=O)N2CCN(C(=O)c3ccco3)CC2)CCCC1	i	i	i	-5.6*	i	i	i	i	i
CCCCc1nn2c(N)c(/C=C3\C=Nc4ccccc43)c(=O)nc2s1	i	i	i	i	i	nt	nt	nt	nt
COc1ccccc1/C=C/C=N/NC(=O)c1cc(-c2ccc(C)o2)[nH]n1	i	i	i	i	i	nt	nt	nt	nt
SMILES	RGS4 inh	MrgX1 allo act	MrgX1 ag	MrgX1 antag	RGS4 act	MrgX1 antag conf	HEK293 Ca flux	HEK293 Ca counter	HEK293 Ca cntr2
Cc1onc(-c2ccccc2)c1C(=O)NNC(=O)c1ccccc1O	i	i	i	i	i	nt	nt	nt	nt
Cn1c(Cc2cccs2)nnc1SCC(=O)Nc1ccc(F)cc1F	i	i	i	i	i	nt	nt	nt	nt
CCOC(=O)CN(Cc1sccc1C)C(=O)Nc1ccc(OCC)cc1	i	i	i	i	i	nt	nt	nt	nt
CCOc1cc(/C=N/N=C(N)N)ccc1OCc1ccc(Cl)cc1	i	i	i	i	i	nt	nt	nt	nt
COc1ccc(C2C(C(=O)Nc3ccc(OC)c(OC)c3)c3ccccc3C(=O)N2C)cc1 (stereo not drawn)	i	i	i	i	i	nt	nt	nt	nt
O=C(c1cccc(-n2cccc2)c1)N1CCN(S(=O)(=O)c2c(F)cccc2F)CC1	i	i	i	-6.1*	i	i	i	i	i
O=C(CSc1nnc(CNC(=O)c2ccc(F)cc2)o1)NCc1ccc(F)cc1	i	i	i	i	i	nt	nt	nt	nt
c1ccc(-n2nnnc2NC2CCCCC2)cc1	i	i	i	i	i	nt	nt	nt	nt
CN1CCN(CC#CCC(O)(c2ccccc2)c2ccccc2)CC1	i	i	i	i	i	nt	nt	nt	nt
CC(C)CNC(=O)c1cccc(NC(=O)Cc2ccc(Cl)cc2)c1	i	i	i	-5.5*	i	i	i	i	i
COC(OC)c1ccnc(-c2ccc(OC(=O)c3ccccc3)cc2)n1	i	i	i	-9.2*	i	i	i	i	i
CCCSc1cc(N2CCCC2)nc(-c2ccccc2)n1	i	i	i	-5.7*	i	i	i	i	i
CCOC(=O)c1c(CC(C)C)csc1NC(C)=O	i	i	i	i	i	nt	nt	nt	nt
O=C(Nc1ccccc1C(=O)N1CCCC1)C1CCN(c2ncccn2)CC1	i	i	i	-7.2*	i	i	i	i	i
COc1ccc(OC)c(C(C)NC(=O)Nc2cccc(C(C)=O)c2)c1 (stereo not drawn)	i	i	i	-10*	i	i	i	i	i
